Compound activity as filed in PubChem BioAssay.
This is a sample that favours compounds with a hit; in the whole collection about 2.3% have one here.
ADAM17 inh: inhibits human ADAM17; recombinant ADAM17, EDANS/DABCYL FRET peptide cleavage; inhibition, % at 6.95 µM; hit rate 0.83% among 370,000; AID 720648;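 active = inhibition above the mean of compounds lying between control limits plus 3 SD, set per campaign, cut at about 8.5% in these data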;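 also: 0% = DMSO-only wells as the low control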
PLC-gamma1 inh: blocks human PLC-gamma1 enzyme activity | hit rate 0.84% among 370,000 | purified PLC-gamma1, fluorogenic substrate, fluorescence | AID 720700 | inhibition, % at 12.2 µM | P19174
Tb MetRS inh: Trypanosoma brucei MetRS inhibition; purified T. brucei MetRS, ATP depletion, Kinase-Glo luminescence; inhibition, % at 11.9 µM; hit rate 0.4% among 360,000;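 active = inhibition above a per-plate cutoff of the control wells' mean inhibition plus 3 SD, cut at about 5.5% in these data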;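 also: 0% = DMSO wells median and 100% = median of wells with control inhibitor compound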
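System: purified T. brucei MetRS enzyme / Detection: Kinase-Glo luciferase luminescence reporting remaining unconsumed ATP / Medium: HEPES buffer with MgCl2, KCl, DTT, spermine, BSA, pyrophosphatase / Replication: singlicate, one well per compound / Evaluation: percent inhibition relative to median high and low control wells / Schedule: 2 h aminoacylation at 25 °C after 15 min preincubation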
ADAM10 inh: inhibits human ADAM10; O14672; hit rate 0.62% among 370,000; AID 720582; recombinant ADAM10, EDANS/DABCYL FRET peptide cleavage, 3 h; inhibition, % at 7 µM;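 active = inhibition above a per-campaign cutoff equal to the mean of compounds falling between control-based bounds plus 3 SD, cut at about 20% in these data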;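 also: 0% = DMSO wells while the 100% control is not disclosed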
PLCb3 inh: blocks human PLC-beta3 enzyme activity | Purified PLC-beta3, fluorogenic substrate, fluorescence | inhibition, % at 12.2 µM | hit rate 0.18% among 370,000; in the data active = inhibition above about 11%;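 also: 0% = median of compound wells on plate and 100% = full blocker control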
PLCgamma1 ctr: inhibits human PLC-gamma1 in PLC-beta3 counter-screen | shares compounds with PLC-gamma1 inh | purified PLC-gamma1, fluorogenic substrate, fluorescence | inhibition, % at 12.3 µM | hit rate 3.1% among 3,300 | AID 743258
PLCb3 confirm: human PLC-beta3 inhibition, confirmation; shares compounds with PLC-gamma1 inh; purified PLC-beta3, fluorogenic substrate fluorescence; inhibition, % at 12.3 µM; hit rate 1% among 3,300; AID 743261; in the data active = inhibition above about 11%
Active calls of the source: *; x = not tested or not shown. Rule as the data show it, unless noted: active = inhibition above about 9.5%; inactive = the rest.

SMILES	ADAM17 inh	PLC-gamma1 inh	Tb MetRS inh	ADAM10 inh	PLCb3 inh	PLCgamma1 ctr	PLCb3 confirm
COc1ccc(N2CCN(C(CNC(=O)C(=O)NCCC3=CCCCC3)c3ccco3)CC2)cc1 (stereo unspecified)	-2.1	2.2	-0.4	7.6	1.9	x	x
O=C(CSc1nc2ccccc2[nH]1)Nc1ccccc1N1CCOCC1	2.5	10.1*	0.2	11.1	4.6	-4.3	1.5
CC1(CC(=O)N/N=C/c2cc([N+](=O)[O-])c(O)cc2O)OCCO1	3.2	9.6*	-0.5	6.3	3.5	13.0*	1.4
CCN1C(=O)c2ccccc2S(=O)c2ccc(C(=O)N3CCCCCC3)cc21 (stereo unspecified)	-0.9	5.6	-0.5	10.8	11.1*	-6.5	-4.2
CC(=O)Nc1ccc(S(=O)(=O)N[C@@H](C)C(=O)OCC(=O)c2ccc(C)cc2)cc1	-0.8	-1.6	-0.3	-5.4	-4.7	x	x
O=C(c1cc(COc2ccc(-n3cncn3)cc2)on1)N1CCCC1	2.8	13.8*	-0.1	-3.6	-2.3	0.6	2.2
O=C(CSc1nc2ccccc2[nH]1)NCc1ccco1	-5.1	-1.5	-0.6	-7.8	-1.3	x	x
OCC1(CCOc2ccccc2)CCN(Cc2cn[nH]c2-c2ccc(F)cc2)CC1	-0.5	2.0	-0.2	-7.1	-4.0	x	x
Cc1ccc2c(c1)C(CS(=O)(=O)NCC(C)C)NC2 (stereo unspecified)	1.3	-7.8	x	-3.9	-6.5	x	x
CCC(C(=O)NCCCN1CCN(C)CC1)n1nc(C)c2sc3ccccc3c2c1=O (stereo unspecified)	-12.1	9.6*	-0.2	-23.4	-12.9	-3.5	-4.1
Cc1cc(OCc2nc(N)nc(N)c2-c2ccc(Cl)c(Cl)c2)ccc1[N+](=O)[O-]	4.2	12.6*	-0.4	16.3	0.1	-1.9	-2.7
CC[C@H](C)[C@H]1CNC(=O)C(=O)N1CC1CCN(CCc2ccccc2)CC1	2.9	2.0	0.2	-2.4	6.2	x	x
Clc1ccccc1OCc1nc(-c2ccccn2)no1	-3.7	-0.1	0.5	8.2	0.8	x	x
NS(=O)(=O)c1ccc(CNC(=S)Nc2ccc(Cl)c(Cl)c2)cc1	3.2	1.2	1.9	9.5	-8.7	x	x
C[n+]1ccc(C(=O)N/N=C/c2ccco2)cc1	-5.5	0.1	-0.5	4.6	-0.8	x	x
CCN(CC)CCc1nc(-c2ccccc2)no1	7.1	10.8*	-1.3	7.7	9.2	-2.0	2.1
CC(C)OC(=O)c1ccc(NC(=O)C2C3CC4OC(=O)C2C4C3)cc1 (stereo unspecified)	-4.0	-3.7	-0.9	0.0	0.8	x	x
c1ccc2c(c1)[nH]c1c(N3CCC4(CC3)OCCO4)ncnc12	x	x	0.6	x	x	x	x
NC(=O)NC(=O)CSc1cccc(C(F)(F)F)c1	0.7	9.5*	-0.4	3.8	1.0	-6.0	1.0
O=C(NCc1ccco1)c1cccc(F)c1	-4.5	10.5*	-2.1	-4.8	-6.3	-6.0	-1.5
COC[C@@H]1CCCN1c1ccc2c(c1)OCCCN(C1CC1)S2(=O)=O	-3.5	-3.3	x	-3.3	-3.4	x	x
Cc1noc(C)c1COc1cccc(C(=O)Nc2ccc3c(c2)OCO3)c1	-1.4	-1.6	-0.2	-7.2	-6.9	x	x
CCn1nc(C)c(NC(=O)CSc2nnc(-c3ccco3)n2C)c1C	4.8	7.3	-1.4	11.7	10.9*	-2.1	2.2
CCCN1CCC(C(=O)NC(c2ccc(Cl)cc2)c2ccsc2)CC1 (stereo unspecified)	5.0	9.7*	-0.2	4.7	2.4	-3.4	1.8
O=C(Nc1ccc(S(=O)(=O)Nc2ncccn2)cc1)c1ccc(Br)s1	-2.0	10.7*	-1.2	-1.8	-4.5	-5.0	-1.4
CCOC(=O)C(NC(=O)CC)(Nc1ccc(S(N)(=O)=O)cc1)C(F)(F)F (stereo unspecified)	-3.4	1.3	-0.5	2.5	-7.6	x	x
O=C(CC1SC(=Nc2ccccc2)N(CCc2ccccn2)C1=O)Nc1ccc(F)cc1 (stereo unspecified)	0.0	9.8*	0.0	7.4	4.8	3.0	5.2
Cc1ccc(NC(=O)NNS(=O)(=O)c2ccc(Br)cc2)cc1	1.2	4.6	1.5	4.1	1.6	x	x
Cc1nn(-c2ccccc2)c(N)c1N=Nc1cccnc1	0.9	5.7	-0.1	6.5	10.9*	5.3	6.8
CS(=O)(=O)N(CC(O)Cn1c2ccccc2c2ccccc21)c1ccccc1 (stereo unspecified)	5.2	-0.1	-1.2	6.0	-1.1	x	x
